Assay [1] addresses T1, human PRODH2 157–515 (Homo sapiens, UniProt Q9UF12).
T1 sequence (Q9UF12 81-439 limits assumed): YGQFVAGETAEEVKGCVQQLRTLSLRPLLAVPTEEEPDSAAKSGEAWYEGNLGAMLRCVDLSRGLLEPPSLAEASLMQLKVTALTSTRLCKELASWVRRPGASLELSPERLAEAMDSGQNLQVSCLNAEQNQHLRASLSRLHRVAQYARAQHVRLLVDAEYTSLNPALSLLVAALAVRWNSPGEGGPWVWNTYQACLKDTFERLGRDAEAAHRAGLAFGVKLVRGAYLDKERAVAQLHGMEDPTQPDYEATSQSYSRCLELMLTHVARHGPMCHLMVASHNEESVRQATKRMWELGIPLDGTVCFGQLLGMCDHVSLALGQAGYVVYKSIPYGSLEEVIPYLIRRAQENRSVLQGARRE
Put plainly: Steady-state kinetics with ubiquinone analogues as electron acceptors. The assay is classed as biochemical. Particulars: for ability to support Hyp turnover as electron acceptor: Triton X-100 included with CoQ4.

Assay [2] concerns the target T2, human PRODH2 157–515 (HYPDH) (Homo sapiens, UniProt Q9UF12).
T2 sequence (Q9UF12 81-439 limits assumed): T1 sequence (Q9UF12 81-439 limits assumed)
Put plainly: Inhibition studies, standard o-AB assay. The assay is classed as biochemical. Particulars: 600 mM Hyp; for inhibition of HYPDH activity: up to 5 mM; for IC50: 5 min preincubation, compound up to 5 mM. Summed up: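 Purified PRODH2 157–515 at 200 nM in 50 mM HEPES pH 7.5 with 4 mM o-AB and 200 μM CoQ1 as electron acceptor, 25°C. Test compound (up to 5 mM) was preincubated with enzyme for 5 min, then 600 mM Hyp was added. Product–o-AB adduct was followed at 443 nm. Percent activity versus concentration was fit assuming single-site binding to give IC50. Stocks were aqueous, except one in DMSO (3% final).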

Assay [3] has as its target T1, human PRODH2 157–515. Put plainly: Steady-state kinetic analysis with the o-AB assay. Format: biochemical. The note with it: for reaction as substrate: tested at 500 mM.
For assay [4], the target named is T1, human PRODH2 157–515. Put plainly: Anaerobic titration with Hyp. Format: binding. Particulars: Kd from anaerobic titration versus Km from o-AB assay.
Assay [5] addresses T1, human PRODH2 157–515. Put plainly: Sulfite reactivity. Format: binding. The essentials: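 The flavin spectrum was recorded until absorbance stabilised, and ΔA455 was fit hyperbolically for Kd. For adduct reversibility, a proline-analogue inhibitor (1–5 mM final) was added and incubated for 30 min before the spectrum was re-acquired.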
In assay [6] the test system is PRODH homologue of Saccharomyces cerevisiae. The note with it: ref [43], [45]; cited from earlier work.
The test system of assay [7] is E. coli PutA. Particulars: ref [43], [45]; cited from earlier work.
The target of assay [8] is Helicobacter hepaticus PutA. The note with it: read-out: Kd for sulfite binding; ref [34], [45]; cited from earlier work.
In assay [9] the target is human PRODH1. The note with it: read-out: Kd for sulfite binding; ref [34], [45]; cited from earlier work.

Consider 14 compounds from article PMC4377293 (The Biochemical journal, 2015).

Where “and” joins values, the source holds several entries; their conditions need not be identical. Equal values may be shown once.

The Ki is a measure of affinity in units of concentration, obtained from inhibition or displacement. Low readings indicate higher affinity, high ones lower affinity. One may read the kcat as the number of substrate molecules converted per active site and unit of time at saturation. One may read the Km as the concentration of substrate that gives half-maximal velocity. One may read the IC50 as the concentration that gives 50% inhibition. A low value points to higher potency. In general, Kd refers to the concentration at which binding is half-saturated.

For the compound `CC1=CC(=O)c2ccccc2C1=O` [Menadione], the Ki in [1] came to 306 ± 34 µM. Also, the “ability to support Hyp turnover as electron acceptor” value (shortened to “ability to support Hyp turnover”) in [1] (600 mM Hyp) is “support Hyp turnover”.
On to `CC1=C(C)C(=O)C(C)=C(C)C1=O` [Duroquinone], for which the “ability to support Hyp turnover” value in assay [1] (600 mM Hyp) is “support Hyp turnover”.
As for `O=C(O)[C@H]1CC[C@@H](O)C1` [(1S, 3R) 3-OH-cyclopentane carboxylic acid], the “inhibition of HYPDH activity” value is “did not cause inhibition” in [2] and “did not inhibit” in assay [2] (listed as (1S, 3R) 3-OH-cyclopentane-COOH).
Regarding `O=C(O)[C@H]1C[C@@H](O)CN1` (relative stereo) [cis-4-OH-D-proline], the “inhibition of HYPDH activity” value in assay [2] is “did not cause inhibition”. In addition, in assay [3] (200 μM CoQ1), the reaction as substrate entry was “does not react”.
As to `COC1=C(OC)C(=O)C(C/C=C(\C)CCC=C(C)C)=C(C)C1=O` [CoQ2], the “ability to support Hyp turnover” value in assay [1] (600 mM Hyp) is given as “inability to use”.
As to `COC1=C(OC)C(=O)C(CC=C(C)C)=C(C)C1=O` [CoQ1, Coenzyme Q1], the kcat in assay [1] (0–400 μM ubiquinone analogue, 600 mM Hyp, 50 mM HEPES pH 7.5) was 0.19 ± 0.01 s⁻¹. Moreover, the Km in [1] (0–400 μM ubiquinone analogue, 600 mM Hyp, 50 mM HEPES pH 7.5, 4 mM o-AB, 200 nM PRODH2 157–515) amounted to 124 ± 19 µM. In addition, the “ability to support Hyp turnover” value in assay [1] (600 mM Hyp) is listed as “support Hyp turnover”.
Take `O=C(O)[C@@H]1CC[C@@H](O)C1` [(1R, 3R) 3-OH-cyclopentane carboxylic acid]: it took 2100 ± 100 µM to reach half-maximal inhibition in assay [2] (IC50).
For the compound `O=C(O)[C@@H]1C[C@@H](O)CN1` [Hyp, trans-4-hydroxy-L-proline], the “fold lower Kd than Km” value in assay [4] was ~ 1600 fold and 1600 fold. Further, the “fold difference in kcat/Km (specificity constant), Hyp over Pro” value in assay [3] (200 μM CoQ1) was 12 fold and ~ 12 fold. Moreover, in assay [3] (air saturated buffer versus 200 μM CoQ1), the “fold lower kcat with O2 than with CoQ1 as electron acceptor” value is ~ 100 fold.
Take `O=C(O)c1cc(O)[nH]n1` [5-OH-1H-pyrazole-3-COOH]: the IC50 in assay [2] is 2900 ± 100 µM.
Take `O=C(O)C1CCCO1` (stereo not shown) [THFA, tetrahydrofuroic acid]: the IC50 in [2] was 1500 ± 100 µM. The “reversal of the sulfite adduct (flavin spectrum)” value in assay [5] (1–5 mM THFA added, 30 min incubation) is on record as “returned the flavin spectrum to the oxidized state”.
As to `O=S([O-])[O-].[Na+].[Na+]` [sulfite, sodium sulfite], the “time for the spectrum to reach equilibrium (adduct formation)” value in assay [5] (aerobic, 25 °C) is reported as ~ 6 h. The Kd in assay [5] (read-out: Kd for sulfite binding, 50 μM PRODH2 157–515, 50 mM potassium phosphate pH 7.6, 25 °C, 6 h equilibration) was 64 ± 7.7 µM; in assay [8], 400 µM; in [9], 10400 µM. For the same compound, the sulfite binding result in assay [6] and in assay [7] was “do not bind” in each case.
As for `O=C(O)C1CC(O)CN1` [trans-4-OH-D-proline], the “inhibition of HYPDH activity” value in assay [2] is given as “did not cause inhibition”. Besides, the reaction as substrate result in assay [3] (200 μM CoQ1) is “does not react”.
Regarding `O=C(O)[C@@H]1CCCN1` [Pro, L-proline], the “saturation of PRODH2 by substrate” value in assay [3] (up to 750 mM Pro, 200 μM CoQ1) is recorded as “unable to saturate”.
`COC1=C(OC)C(=O)C(C/C=C(\C)CC/C=C(\C)CC/C=C(\C)CCC=C(C)C)=C(C)C1=O` [CoQ4]: the “ability to support Hyp turnover” value in assay [1] (600 mM Hyp) is “inability to use”.
